According to publication PMC4475452 (Chemistry & biology, 2015):

Key:
Assay type in all cases: cell-based
[1] = system: BL cell lines; assay: Proliferation by CellTiter-Glo assay in BL cell lines; details: 72 hours; for Effect on proliferation: BL cell lines, CTG assay
Method in brief: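 Burkitt lymphoma cells were seeded at 50000 per 100 µl in 96-well plates and given increasing concentrations of test compound. After 72 hours, CellTiter-Glo reagent was added and luminescence was read. Relative growth was calculated against DMSO-treated control cells.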

[2] = target: BRD4 (Homo sapiens, UniProt O60885); assay: BRD4 protein level by immunoblot in BL cell lines
[3] = system: BL cell lines; assay: Caspase-Glo 3/7 apoptosis induction assay in BL cell lines; details: 24 hour treatment, four BL cell lines; ARV-825 0.1 µM, JQ1 1.0 µM, OTX015 1.0 µM
Method in brief: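 Four Burkitt lymphoma lines (Namalwa, Ramos, CA-46, DAUDI; from ATCC, maintained as instructed) were exposed for 24 hours to test compounds at 0.1 or 1.0 µM. Puromycin served as the apoptosis-induction positive control. Caspase 3/7 activity was read by luminescent Caspase-Glo 3/7 assay following the manufacturer's protocol.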

[4] = system: c-MYC; assay: c-MYC protein level by immunoblot in BL cell lines; details: for c-MYC level upon withdrawal of compound from culture media: 1.0 µM for 24 hours, then removal, Namalwa and Ramos cells; for Time for c-MYC to recover to control level after compound removal: Namalwa cells, 24 hrs treatment (1.0 µM), three washes; for c-MYC level suppression: overnight treatment with increasing doses, BL cells, immunoblot
[5] = system: SLC19A1; assay: SLC19A1 expression by RT-qPCR in Namalwa cells; details: for Time for SLC19A1 to recover to control treatment level post compound removal: 24 hours treatment (1.0 µM), qPCR
[6] = system: BRD3; assay: BRD3 protein degradation by immunoblot; details: Supp Figure 3
[7] = system: BRD2; assay: BRD2 protein degradation by immunoblot; details: Supp Figure 3
[8] = system: Ramos cells; assay: PARP cleavage by immunoblot; details: 48 hours, 0.1 µM

Compound | Effect on proliferation [1] | Effect on BRD4 protein level [2] | Caspases 3/7 activity [3] | c-MYC level upon withdrawal of compound from culture media [4] | Time for c-MYC to recover to control level after compound removal [4] [h] | c-MYC level suppression [4] | Time for SLC19A1 to recover to control treatment level post compound removal [5] [h] | BRD3 degradation [6] | BRD2 degradation [7] | Proliferation suppression in presence of excessive pomalidomide ([1]; ARV-825 0.01 or 0.1 µM with pomalidomide 1.0 or 10.0 µM) | Apoptosis (PARP cleavage) [8] | SLC19A1 suppression ([5]; compared with JQ1 and OTX015)
Nc1cccc2c1C(=O)N(C1CCC(=O)NC1=O)C2=O (centres unmarked) [pomalidomide] | didn’t show any significant effects | no impact on BRD4 protein levels |  |  |  |  |  |  |  |  |  | 
Cc1sc2c(c1C)C(c1ccc(Cl)cc1)=N[C@@H](CC(=O)Nc1ccc(O)cc1)c1nnc(C)n1-2 [OTX015] |  |  | not with high dose of JQ1 and OTX015 | rapidly restored to normal | 4 | unable to suppress c-MYC levels fully | 6 |  |  |  |  | 
Cc1sc2c(c1C)C(c1ccc(Cl)cc1)=N[C@@H](CC(=O)OC(C)(C)C)c1nnc(C)n1-2 [JQ1] |  |  | not with high dose of JQ1 and OTX015 | rapidly restored to normal | 4 | unable to suppress c-MYC levels fully | 6 |  |  |  |  | 
Cc1sc2c(c1C)C(c1ccc(Cl)cc1)=N[C@@H](CC(=O)Nc1ccc(OCCOCCOCCOCCNc3cccc4c3C(=O)N(C3CCC(=O)NC3=O)C4=O)cc1)c1nnc(C)n1-2 (some centres unmarked) [ARV-825] | more pronounced suppression of proliferation than both JQ1 and OTX015 |  | increased caspases 3/7 activity |  |  | more pronounced downregulation of c-MYC |  | can be degraded | can be degraded | rescued the proliferation suppression effect | significant apoptosis | suppressed more substantially
